Measurements reported in ChEMBL document CHEMBL1157051, “New dioxazole derivatives: Synthesis and effects on the growth of Entamoeba histolytica and Giardia intestinalis” (Eur J Med Chem, 2010).
≈ marks a conversion by molar mass, not a printed value.

What was measured:
Vero = test: Cytotoxicity against african green monkey Vero cells after 72 hrs by SRB assay; assay type: cell-based; conditions: Chlorocebus sabaeus
How it was run: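 Vero (ATCC CCL-81) at 10⁵ cells/mL in Eagle's MEM with heat-inactivated FBS and 1 mM sodium pyruvate. Samples at maximum final concentration […]; 0.05% DMSO negative control. 72 h at 37 °C, 5% CO₂. Viability by sulphorhodamine B assay; cytotoxic defined as IC50 below the 180 cutoff.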

Entamoeba histolytica = test: Antiamoebic activity against Entamoeba histolytica HM-1:IMSS trophozoites after 72 hrs by microdilution technique; assay type: functional, organism-based
How it was run: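 HM1:IMSS trophozoites in TYIS-33 medium, detached by chilling on ice; 1.7 × 10⁴ organisms/well. Samples in DMSO (final ≤0.1%), diluted in medium. Plates gassed with nitrogen 10 min, incubated 37 °C for 72 h. Washed in warm 0.9% NaCl, methanol-fixed, eosin-stained, dye released with 0.1 N NaOH, OD 490 nm. IC50 from linear regression of % inhibition vs log dose; triplicate.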

Giardia intestinalis = test: Antigiardial activity against Giardia intestinalis Thai trophozoites after 24 hrs by inverted microscopic analysis; assay type: functional; conditions: Giardia duodenalis
[1] = Safety index, ratio of IC50 for african green monkey Vero cells to IC50 for Entamoeba histolytica HM-1:IMSS; assay type: toxicity, cell-based; conditions: read-out: Ratio IC50

IC50 (Entamoeba histolytica) [µM]	MIC (Giardia intestinalis) [µM]	Compound	IC50 (Vero) [µM]	selectivity ratio [1]
9.97	5.65 (≈ 1.56 µg/mL)	O=[N+]([O-])c1ccc(C2=NOC(c3ccccc3)O2)s1 (stereo not given)	< 180	–
1.8	> 1500	COc1ccc(C2ON=C(c3ccc(C)cc3)O2)cc1 (stereo not given)	> 180	> 100
2.64	5.33 (≈ 1.56 µg/mL)	O=[N+]([O-])c1ccc(C2=NOC(c3ccccc3O)O2)s1 (stereo not given)	< 180	–
7.3	> 1500	Cc1ccc(C2=NOC(C)(c3ccc(Cl)cc3)O2)cc1 (stereo not given)	–	–
1.8	> 1500	Cc1ccc(C2=NOC(C)(c3ccccc3)O2)cc1 (stereo not given)	> 180	> 100
1.6	20.4 (≈ 6.25 µg/mL)	COc1ccc(C2ON=C(c3ccc([N+](=O)[O-])s3)O2)cc1 (stereo not given)	< 180	–
3.77	10.8 (≈ 3.13 µg/mL)	CC1(c2ccccc2)ON=C(c2ccc([N+](=O)[O-])s2)O1 (stereo not given)	< 180	–
6.1	4.55 (≈ 1.48 µg/mL)	CC1(c2ccc(Cl)cc2)ON=C(c2ccc([N+](=O)[O-])s2)O1 (stereo not given)	< 180	–
7.82	> 1500	Cc1ccc(C2=NOC(c3ccccc3)O2)cc1 (stereo not given)	–	–
8.61	> 1500	Cc1ccc(C2=NOC(c3ccccc3O)O2)cc1 (stereo not given)	–	–
–	14.6 (≈ 2.5 µg/mL)	Cc1ncc([N+](=O)[O-])n1CCO [METRONIDAZOLE]	–	–
